# Paper PMC5788414 (Journal of Medicinal Chemistry, 2017)
# Values joined by “and” are separate entries in the source; they are usually repeats but may differ in a detail not shown here. Equal entries are not always repeated. “Also recorded” adds a separate entry of the source.
# Legend:
# acute leukemia model = acute leukemia model in mice ref 23; cited from earlier work
# [1] = system: BRD2, BRD3, and BRD4 proteins; assay: Western blotting of BET protein levels in RS4; type: cell-based, human
# c-Myc [2] = assay: Western blotting of c-Myc level in RS4; type: cell-based, human; settings: for Concentration effectively down-regulating the level of c-Myc: RS4;11 cells, 24 h treatment, Western blot
# In short: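 RS4;11 cells (2 × 10⁶/well) were exposed for 24 h to the test compound at the indicated concentrations. Cells were lysed in RIPA buffer with protease inhibitors. Lysate (20 μg per lane) was separated by SDS–PAGE, transferred to PVDF, and immunoblotted for c-Myc, with GAPDH as the loading control.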
# MOLM-13 cell line [3] = assay: Apoptosis induction by flow cytometry; type: cell-based, human; settings: MOLM-13, 24 h treatment
# In short: (§1)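 RS4;11 or MOLM-13 cells were grown in RPMI 1640 with 10% FBS and 1% penicillin–streptomycin at 37 °C, 5% CO₂, and used within three months of thawing. Cells were treated with the test compound at the indicated concentrations for 24 h. They were then stained with annexin V and propidium iodide and analysed by flow cytometry.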
# BRD2, BRD3, and BRD4 = assay: FP-based competitive binding assays, BET proteins overall; settings: binding to BRD2, BRD3, BRD4; comparator 1 or 2
# RS4;11 cell line [4] = assay: Cell cycle arrest by flow cytometry; type: cell-based, human; settings: RS4;11, 24 h
# In short: (§2)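 Cell cycle was read by propidium iodide staining and flow cytometry after 24 h exposure to the test compound at the indicated concentrations. RS4;11 or MOLM-13 cells were cultured in RPMI 1640 with 10% FBS and 1% penicillin–streptomycin at 37 °C, 5% CO₂, and used within three months of thawing.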
# MOLM-13 cell line [5] = assay: Cell cycle arrest by flow cytometry; type: cell-based, human; settings: MOLM-13, 24 h
# In short: as §2
# RS4;11 cell line [6] = assay: Apoptosis induction by flow cytometry; type: cell-based, human; settings: RS4;11, 24 h treatment
# In short: as §1
# BRD4 = BRD4 (Homo sapiens, UniProt O60885); assay: Western blotting of BRD4 protein level in RS4; type: cell-based; settings: RS4;11 cells
# In short: (§3)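 RS4;11 cells (2 × 10⁶/well) were treated with the test compound at the indicated concentrations for 3 h or 24 h. Cells were lysed in RIPA buffer with protease inhibitors. Lysate (20 μg per lane) was separated by SDS–PAGE, blotted onto PVDF, and probed with BRD2, BRD3 and BRD4 antibodies, with GAPDH as the loading control.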
# [7] = In vitro metabolite identification in mouse liver microsomes; type: in vitro ADME; settings: 10 μM, MLM with β-NADPH, 37 °C, 20 and 40 min
# In short: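 Incubation was quenched with a 3-fold volume of ice-cold acetonitrile, then centrifuged at 15 000 rpm for 10 min; supernatant stored at −80 °C. Negative controls omitted NADPH or used boiled microsomes. Metabolites were identified by tandem mass spectrometry, starting from the parent's product ion spectrum to establish fragmentation.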
# [8] = system: BRD2, BRD3, and BRD4 proteins; assay: Pharmacodynamic Western blotting of BET proteins in RS4; type: in vivo, SCID mice; settings: single intravenous dose, 5 mg/kg
# In short: (§4)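 SCID mice bearing RS4;11 xenografts were given one 5 mg/kg IV dose of the test compound and killed at 1, 3, 6 or 24 h; vehicle-treated mice were killed at 6 h. Two mice were used per time point, with one or two tumours each. Lysates were run on 4–20% gels and immunoblotted on PVDF for BRD2–4, c-Myc, PARP and caspase-3. Actin was the loading control, with ECL detection.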
# RS4;11 xenograft tumors = assay: Antitumor efficacy in RS4; type: in vivo; settings: mice, 5 mg/kg intravenously
# In short: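 Human RS4;11 leukaemia cells (5 × 10⁶, in 50% Matrigel) were injected subcutaneously on the dorsal side of SCID mice, one tumour per mouse. At ∼100 mm³, mice were randomised to treatment or vehicle groups. The test compound was given at 5 mg/kg IV every other day, three times a week, for 3 weeks. Tumours were measured by calipers 2–3 times weekly (V = LW²/2). Body weight and toxicity signs were monitored.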
# [9] = system: triple-negative human breast cancer; settings: in vitro and in vivo ref 32; cited from earlier work
# [10] = Drug concentration in RS4; type: in vivo, SCID mice
# In short: (§5)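 Female SCID C.B-17 mice bearing RS4;11 tumours received a single 5 mg/kg IV dose in 20% PEG 400, 6% Cremophor EL and 74% PBS. Mice were killed at 1, 3, 6 and 24 h (two mice per time point, three tumours per time point). Plasma came from blood spun at 15 000 rpm for 10 min; tumours were frozen and ground in liquid nitrogen. Samples were kept at −80 °C and assayed by LC–MS/MS on a C18 column.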
# BRD3 = BRD3 (Homo sapiens, UniProt Q15059); assay: Western blotting of BRD3 protein level in RS4; type: cell-based; settings: RS4;11 cells, Western blot
# In short: as §3
# [11] = Animal weight and signs of toxicity in RS4; type: in vivo; settings: mice bearing RS4;11 xenografts, 5 mg/kg intravenously, three times a week for 3 weeks
# In short: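 Subcutaneous dorsal xenografts in SCID mice: 5 × 10⁶ RS4;11 cells in 50% Matrigel, one tumor per mouse. Mice randomised to treatment or vehicle groups at ~100 mm³. Dosing was intravenous every other day. Toxicity signs checked daily. Body weight recorded 2–3 times per week during treatment and at least weekly afterwards.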
# PARP and caspase-3 = assay: Pharmacodynamic Western blotting of PARP and caspase-3 cleavage in RS4; type: in vivo, SCID mice; settings: single intravenous dose, 5 mg/kg
# In short: as §4
# [12] = Drug concentration in plasma; type: in vivo, SCID mice
# In short: as §5
# BRD2 = BRD2 (Homo sapiens, UniProt P25440); assay: Western blotting of BRD2 protein level in RS4; type: cell-based; settings: RS4;11 cells, Western blot
# In short: as §3
# c-Myc [13] = assay: Pharmacodynamic Western blotting of c-Myc in RS4; type: in vivo, SCID mice; settings: single intravenous dose, 5 mg/kg
# In short: as §4
# [14] = system: RS4;11 acute leukemia cell line; assay: Cell growth inhibition; type: cell-based, human; settings: comparator 23
# [15] = system: MOLM-13 acute leukemia cell line; assay: Cell growth inhibition; type: cell-based, human; settings: MOLM13; comparator 23
# [16] = RS4;11 cells, 3 h treatment, Western blot
# [17] = 1 h after single 5 mg/kg intravenous dose
# [18] = 3 h after single 5 mg/kg intravenous dose
# [19] = 6 h after single 5 mg/kg intravenous dose
# Sequence of BRD2 (P25440 whole entry): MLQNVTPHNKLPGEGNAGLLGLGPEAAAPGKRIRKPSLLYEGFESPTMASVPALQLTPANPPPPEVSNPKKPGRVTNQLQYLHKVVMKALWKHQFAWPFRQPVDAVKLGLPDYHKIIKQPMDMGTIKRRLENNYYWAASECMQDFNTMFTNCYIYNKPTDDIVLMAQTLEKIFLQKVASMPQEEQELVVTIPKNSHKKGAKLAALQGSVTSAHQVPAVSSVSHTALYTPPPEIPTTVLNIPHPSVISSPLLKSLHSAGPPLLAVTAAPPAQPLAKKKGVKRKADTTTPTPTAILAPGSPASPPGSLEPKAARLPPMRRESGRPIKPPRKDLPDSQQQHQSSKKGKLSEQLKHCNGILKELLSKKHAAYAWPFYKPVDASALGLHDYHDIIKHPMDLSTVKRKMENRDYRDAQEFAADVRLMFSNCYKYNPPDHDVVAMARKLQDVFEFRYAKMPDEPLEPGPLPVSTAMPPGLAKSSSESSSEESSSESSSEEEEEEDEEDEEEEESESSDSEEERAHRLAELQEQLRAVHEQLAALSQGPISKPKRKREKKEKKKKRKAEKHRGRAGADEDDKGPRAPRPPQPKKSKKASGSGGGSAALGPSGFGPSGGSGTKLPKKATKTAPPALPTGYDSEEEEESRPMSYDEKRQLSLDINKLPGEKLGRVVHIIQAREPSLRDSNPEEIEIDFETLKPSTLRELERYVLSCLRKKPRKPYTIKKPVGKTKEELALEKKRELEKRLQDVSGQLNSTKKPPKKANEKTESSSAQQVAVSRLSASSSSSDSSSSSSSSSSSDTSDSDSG
# Sequence of BRD3 (Q15059 whole entry): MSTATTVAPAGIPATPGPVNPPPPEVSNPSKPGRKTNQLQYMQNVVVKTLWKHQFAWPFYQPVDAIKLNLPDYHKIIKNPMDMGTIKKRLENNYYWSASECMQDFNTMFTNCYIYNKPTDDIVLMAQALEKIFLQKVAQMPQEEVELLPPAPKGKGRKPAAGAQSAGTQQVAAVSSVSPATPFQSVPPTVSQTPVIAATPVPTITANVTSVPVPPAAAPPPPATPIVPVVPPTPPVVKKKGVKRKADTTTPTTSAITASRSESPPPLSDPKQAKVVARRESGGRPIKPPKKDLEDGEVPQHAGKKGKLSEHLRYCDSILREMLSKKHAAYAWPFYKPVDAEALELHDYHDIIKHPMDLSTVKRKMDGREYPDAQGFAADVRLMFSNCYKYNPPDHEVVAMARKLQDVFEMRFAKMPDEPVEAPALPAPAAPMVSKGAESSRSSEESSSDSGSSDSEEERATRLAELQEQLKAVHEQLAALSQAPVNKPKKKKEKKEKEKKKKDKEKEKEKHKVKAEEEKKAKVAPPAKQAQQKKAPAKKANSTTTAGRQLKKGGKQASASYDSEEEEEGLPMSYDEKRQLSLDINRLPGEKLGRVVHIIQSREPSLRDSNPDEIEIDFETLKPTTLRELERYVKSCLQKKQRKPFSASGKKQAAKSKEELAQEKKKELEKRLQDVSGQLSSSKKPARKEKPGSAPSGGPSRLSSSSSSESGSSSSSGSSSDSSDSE
structure (smiles),measurement,setting,value
"Cc1sc2c(c1C)C(c1ccc(Cl)cc1)=N[C@@H](CC(=O)NCCCCNC(=O)COc1cccc3c1C(=O)N(C1CCC(=O)NC1=O)C3=O)c1nnc(C)n1-2 (stereo partly shown) [Compound 4, dBET1, reference compound]",Inhibition of tumor growth in vivo compared with 1,acute leukemia model,more effective
same,"Effect on the level of BRD2, BRD3, and BRD4 proteins",[1]; [16],effectively decrease
"CCn1nc(C2CC2)cc1Nc1nc(C(=O)NC)nc2[nH]c3cc(-c4c(C)noc4C)c(OC)cc3c12 [Compound 8, 4-((3-Cyclopropyl-1-ethyl-1H-pyrazol-5-yl)amino)-7-(3,5-dimethylisoxazol-4-yl)-6-methoxy-N-methyl-9H-pyrimido[4,5-b]indole-2-carboxamide]",Concentration effectively down-regulating the level of c-Myc,c-Myc [2],300 to 1000 nM
same,Concentration inducing robust apoptosis,MOLM-13 cell line [3],> 300 nM
same,times more potent than 1 or 2 in binding,"BRD2, BRD3, and BRD4",> 10 times
same,Concentration effective in inducing cell cycle arrest,RS4;11 cell line [4],30 nM
same,Concentration effective in inducing cell cycle arrest,MOLM-13 cell line [5],30 to 100 nM
same,Concentration inducing robust apoptosis,RS4;11 cell line [6],> 300 nM
same,"Effect of pretreatment on degradation of BRD2, BRD3, and BRD4 induced by 23","[1]; RS4;11 cells, 2 h pretreatment, then 3 h treatment with 23 at 1 nM",effectively blocks
same,Effect on the level of BRD2–4 proteins,"[1]; RS4;11 cells, 3 h, at both 100 and 300 nM",fails to decrease
same,Effect on the level of BRD2–4 proteins,"[1]; RS4;11 cells, 24 h, all concentrations tested (30–1000 nM)",no effect
"CCn1nc(C2CC2)cc1Nc1nc(C(=O)NCCCCCc2cccc3c2CN(C2CCC(=O)NC2=O)C3=O)nc2[nH]c3cc(-c4c(C)noc4C)c(OC)cc3c12 (stereo not shown) [Compound 23, 4-((3-Cyclopropyl-1-ethyl-1H-pyrazol-5-yl)amino)-7-(3,5-dimethylisoxazol-4-yl)-N-(5-(2-(2,6-dioxopiperidin-3-yl)-1-oxoisoindolin-4-yl)pentyl)-6-methoxy-9H-pyrimido[4,5-b]indole-2-carboxamide]",Lowest concentration effective in decreasing the level of BRD4 protein,"BRD4; 3 h treatment, Western blot",0.3 nM
same,Lowest concentration degrading BRD4 protein,BRD4; 24 h treatment,30 pM
same,Lowest concentration effectively reducing the level of BRD4 protein,"BRD4; 24 h treatment, Western blot",0.03 nM
same,times more potent than 8 in down-regulation of c-Myc protein,"c-Myc [2]; RS4;11 cell line, comparator 8",> 1000 times
same,Concentration effectively down-regulating the level of c-Myc,c-Myc [2],0.1 nM
same,Major metabolite in mouse liver microsomes,[7],mono- or dihydroxylated product occurring in the alkyl chain in the linker
same,"Duration of reduction of BRD2, BRD3, and BRD4 proteins in tumor tissue",[8],> 24 h
same,"Onset of reduction of BRD2, BRD3, and BRD4 proteins in tumor tissue",[8],1 h
same,Concentration inducing robust apoptosis,MOLM-13 cell line [3],3 to 10 nM
same,Concentration effective in inducing cell cycle arrest,RS4;11 cell line [4],0.3 nM
same,Antitumor activity against RS4;11 xenograft tumors,RS4;11 xenograft tumors,rapid tumor regression
same,Activity against triple-negative human breast cancer,[9],very potent and efficacious
same,"concn in tumor, individual tumor",[10]; [17],123 ng/g and 240.5 ng/g
same,"concn in tumor, individual tumor",[10]; [18],89 ng/g and 120.5 ng/g
same,"concn in tumor, individual tumor",[10]; [19],31.9 ng/g
same,Concentration effective in inducing cell cycle arrest,MOLM-13 cell line [5],1 to 3 nM
same,Lowest concentration effective in decreasing the level of BRD3 protein,BRD3; 3 h treatment,0.1 nM
same,Lowest concentration effectively reducing the level of BRD3 protein,BRD3; 24 h treatment,0.1 nM
same,Concentration inducing robust apoptosis,RS4;11 cell line [6],3 to 10 nM
same,"Lowest concentrations effective in decreasing the level of BRD2, BRD3, and BRD4 proteins",[1]; [16],0.1 to 0.3 nM
same,"Concentrations inducing degradation of BRD2, BRD3, and BRD4 proteins",[1]; RS4;11 leukemia cells,30 to 100 pM
same,Animal weight loss or signs of toxicity,[11],no animal weight loss or other signs of toxicity; also recorded: minimal body weight change; also recorded: no signs of toxicity
same,Onset of cleavage of PARP and caspase-3 in tumor tissue,PARP and caspase-3,3 h
same,Time of peak cleavage of PARP and caspase-3 in tumor tissue,PARP and caspase-3,6 h
same,"concn in plasma, individual mice",[12]; [17],362 ng/mL
same,"concn in plasma, individual mice",[12]; [18],76.1 ng/mL
same,"concn in plasma, individual mice",[12]; [19],7.4 ng/mL
same,Lowest concentration effective in decreasing the level of BRD2 protein,BRD2; 3 h treatment,0.3 nM
same,Lowest concentration effectively reducing the level of BRD2 protein,BRD2; 24 h treatment,0.1 nM
same,Duration of c-Myc down-regulation in tumor tissue,c-Myc [13],at least 6 h
"COc1cc2c(cc1-c1c(C)noc1C)[nH]c1nc(C(=O)NCCCCCc3cccc4c3CN(C3CCC(=O)NC3=O)C4=O)ncc12 (stereo not shown) [Compound 27, 7-(3,5-Dimethylisoxazol-4-yl)-N-(5-(2-(2,6-dioxopiperidin-3-yl)-1-oxoisoindolin-4-yl)pentyl)-6-methoxy-9H-pyrimido[4,5-b]indole-2-carboxamide]",times less potent than 23 in cell growth inhibition,[14],> 10 000 times
same,times less potent than 23 in cell growth inhibition,[15],> 400 times
